The text below walks through data of ChEMBL document CHEMBL1127424, “7-azetidinylquinolones as antibacterial agents. 2. Synthesis and biological activity of 7-(2,3-disubstituted-1-azetidinyl)-4-oxoquinoline- and -1,8-naphthyridine-3-carboxylic acids. Properties and structure-activity relationships of quinolones with an azetidine moiety” (J Med Chem, 1994).

One series deals with Enterobacter cloacae. The series can be described thus: In vitro minimum inhibitory concentration for Enterobacter cloacae ATCC 23355. It counts as functional.
In a further series the test system is Pseudomonas aeruginosa. The series can be described thus: In vitro minimum inhibitory concentration for Pseudomonas aeruginosa ATCC 10145. It counts as functional. In a few lines: (§1)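 Serial 2-fold agar dilution in Mueller Hinton medium, run alongside a reference quinolone. Inoculum adjusted to 10⁸ cfu/mL; compound range 0.007–16 μg/mL.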
The subject of a further series is Morganella morganii. Kind of series: In vitro minimum inhibitory concentration for Morganella morganii ATCC 8019. It counts as functional. In a few lines:
as §1

Series [1] relates to Staphylococcus epidermidis. Kind of series: In vitro minimum inhibitory concentration for Staphylococcus epidermidis ATCC 155-1. It counts as functional. In a few lines: as §1
For another series, the system named is Bacillus subtilis. Kind of series: In vitro minimum inhibitory concentration for Bacillus subtilis ATCC 6633. In kind it is functional. In a few lines: as §1
Another series concerns Proteus vulgaris. Kind of series: In vitro minimum inhibitory concentration for Proteus vulgaris ATCC 8427. In kind it is functional. In a few lines:
as §1

A further series deals with Klebsiella pneumoniae. The series can be described thus: In vitro minimum inhibitory concentration to inhibit Klebsiella pneumoniae ATCC 10031. It counts as functional. In a few lines: as §1
The nature of series [2]: HPLC capacity factor (k'). It counts as ADME. In a few lines:
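Ion-pair reversed-phase HPLC on ODS-2 (10 μm) at 45 °C. Mobile phase: 10 mM sodium heptanesulfonate plus 50 mM KH2PO4 (pH 3.5)–methanol 45:55, 1 mL/min. Samples at 100 μg/mL in DMF, injected in duplicate, UV 280 nm. k' = (tR − t0)/t0.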

For the next series, the system named is Enterococcus faecalis. Kind of series: In vitro minimum inhibitory concentration for Streptococcus faecalis ATCC 10541. It counts as functional. In a few lines:
as §1

A further series relates to Staphylococcus aureus. The series can be described thus: In vitro minimum inhibitory concentration for Staphylococcus aureus ATCC 25178. It counts as functional. In a few lines:
as §1

Another series has as its system Escherichia coli. Kind of series: In vitro minimum inhibitory concentration for Escherichia coli ATCC 10799. In kind it is functional. In a few lines:
as §1

The test system of another series is Bacillus cereus. The series can be described thus: In vitro minimum inhibitory concentration for Bacillus cereus ATCC 11778. In kind it is functional. In a few lines:
as §1

The nature of series [3]: Measured ionization constant (pKa). It counts as physicochemical. The following applies: read-out: pKa1. In a few lines: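 Spectrophotometric titration at 20 ± 1 °C, 0.1 M ionic strength, pH varied with H2SO4 or NaOH made up in the compound stock. Absorbance followed at compound-specific wavelengths chosen from 200–400 nm scans. pKa1 and pKa2 taken as the inflection points of the two-step absorbance vs pH curve.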

Values after ≈ are worked out from the molar mass of the structure shown.

As usually defined, the MIC is the smallest concentration in the dilution series that meets the test's criterion for growth inhibition. Regarding `C[C@H]1[C@H](N)CN1c1c(F)cc2c(=O)c(C(=O)O)cn3c2c1SCC3`, the MIC against Enterobacter cloacae amounted to 0.25 µg/mL (≈ 0.716 µM); in the series on Pseudomonas aeruginosa it was 2 µg/mL (≈ 5.72 µM); against Morganella morganii it was 0.25 µg/mL (≈ 0.716 µM); in series [1], 0.5 µg/mL (≈ 1.43 µM); against Bacillus subtilis, 0.25 µg/mL (≈ 0.716 µM); against Proteus vulgaris it was 1 µg/mL (≈ 2.86 µM). For the same compound, the MIC with Klebsiella pneumoniae came to 0.25 µg/mL (≈ 0.716 µM); in the series with Enterococcus faecalis it was 8 µg/mL (≈ 22.9 µM); with Staphylococcus aureus, 1 µg/mL (≈ 2.86 µM); against Escherichia coli it was 0.5 µg/mL (≈ 1.43 µM); in the series on Bacillus cereus, 1 µg/mL (≈ 2.86 µM). Moreover, the “Log k'” value in [2] is given as -0.1195.

Consider `Nc1c(F)c(N2CC(N)C2)c(F)c2c1c(=O)c(C(=O)O)cn2C1CC1`, for which, in series [2], the “Log k'” value is -0.0505. For the same compound, in [3], the pKa is 6.65.

In the case of `C[C@H]1[C@@H](O)CN1c1c(F)cc2c(=O)c(C(=O)O)cn(C3CC3)c2c1F`, the MIC stood at 0.25 µg/mL (≈ 0.714 µM) in the series with Enterobacter cloacae; 8 µg/mL (≈ 22.8 µM) in the series with Pseudomonas aeruginosa; 0.5 µg/mL (≈ 1.43 µM) against Morganella morganii; 0.25 µg/mL (≈ 0.714 µM) in series [1]; 0.015 µg/mL (≈ 0.0428 µM) against Bacillus subtilis; 0.25 µg/mL (≈ 0.714 µM) in the series on Proteus vulgaris. Also, the MIC came out at 0.015 µg/mL (≈ 0.0428 µM) in the series with Klebsiella pneumoniae; 2 µg/mL (≈ 5.71 µM) in the series on Enterococcus faecalis; 0.25 µg/mL (≈ 0.714 µM) with Staphylococcus aureus; 0.5 µg/mL (≈ 1.43 µM) against Escherichia coli; 0.25 µg/mL (≈ 0.714 µM) against Bacillus cereus. Also, in [2], the “Log k'” value stood at 0.462.

For `C[C@H]1N(c2cc3c(cc2F)c(=O)c(C(=O)O)cn3C2CC2)C[C@]1(C)O`, the MIC in the series with Enterobacter cloacae was 0.25 µg/mL (≈ 0.722 µM); in the series with Pseudomonas aeruginosa it was 2 µg/mL (≈ 5.77 µM); against Morganella morganii, 0.5 µg/mL (≈ 1.44 µM); in [1] it was 0.12 µg/mL (≈ 0.346 µM); in the series on Bacillus subtilis, 0.03 µg/mL (≈ 0.0866 µM); against Proteus vulgaris, 0.25 µg/mL (≈ 0.722 µM). The MIC stood at 0.12 µg/mL (≈ 0.346 µM) with Klebsiella pneumoniae; 2 µg/mL (≈ 5.77 µM) with Enterococcus faecalis; 0.25 µg/mL (≈ 0.722 µM) with Staphylococcus aureus; 0.25 µg/mL (≈ 0.722 µM) against Escherichia coli; 0.12 µg/mL (≈ 0.346 µM) with Bacillus cereus. The “Log k'” value in [2] was 0.599.

As to `C[C@H]1N(c2c(F)cc3c(=O)c(C(=O)O)cn(C4CC4)c3c2F)C[C@]1(C)O`, the MIC in the series with Enterobacter cloacae was 0.5 µg/mL (≈ 1.37 µM); with Pseudomonas aeruginosa it was 2 µg/mL (≈ 5.49 µM); against Morganella morganii, 0.5 µg/mL (≈ 1.37 µM); in series [1], 0.12 µg/mL (≈ 0.329 µM); against Bacillus subtilis, 0.015 µg/mL (≈ 0.0412 µM); in the series on Proteus vulgaris it was 0.25 µg/mL (≈ 0.686 µM). Also, the MIC in the series with Klebsiella pneumoniae was found to be 0.015 µg/mL (≈ 0.0412 µM); with Enterococcus faecalis it was 0.5 µg/mL (≈ 1.37 µM); against Staphylococcus aureus, 0.12 µg/mL (≈ 0.329 µM); against Escherichia coli, 1 µg/mL (≈ 2.74 µM); against Bacillus cereus it was 0.12 µg/mL (≈ 0.329 µM). Moreover, the “Log k'” value in [2] came to 0.6899.

Turning to `CCn1cc(C(=O)O)c(=O)c2cc(F)c(N3C[C@@H](N)[C@@H]3C)cc21`, the MIC in the series on Enterobacter cloacae was found to be 0.12 µg/mL (≈ 0.376 µM); in the series on Pseudomonas aeruginosa it was 2 µg/mL (≈ 6.26 µM); against Morganella morganii, 0.25 µg/mL (≈ 0.783 µM); in series [1], 0.25 µg/mL (≈ 0.783 µM); with Bacillus subtilis it was 0.12 µg/mL (≈ 0.376 µM); in the series on Proteus vulgaris, 1 µg/mL (≈ 3.13 µM). The MIC in the series with Klebsiella pneumoniae is 0.06 µg/mL (≈ 0.188 µM); in the series on Enterococcus faecalis, 2 µg/mL (≈ 6.26 µM); in the series with Staphylococcus aureus, 1 µg/mL (≈ 3.13 µM); in the series on Escherichia coli it was 0.25 µg/mL (≈ 0.783 µM); against Bacillus cereus, 1 µg/mL (≈ 3.13 µM). The “Log k'” value in series [2] is listed as -0.0915.

Take `C[C@@H]1[C@@H](O)CN1c1c(F)cc2c(=O)c(C(=O)O)cn(C3CC3)c2c1F`: the MIC in the series on Enterobacter cloacae worked out at 0.12 µg/mL (≈ 0.343 µM); against Pseudomonas aeruginosa, 2 µg/mL (≈ 5.71 µM); with Morganella morganii, 0.25 µg/mL (≈ 0.714 µM); in series [1], 0.06 µg/mL (≈ 0.171 µM); against Bacillus subtilis, 0.015 µg/mL (≈ 0.0428 µM); with Proteus vulgaris, 0.12 µg/mL (≈ 0.343 µM). The MIC amounted to 0.015 µg/mL (≈ 0.0428 µM) against Klebsiella pneumoniae; 1 µg/mL (≈ 2.85 µM) with Enterococcus faecalis; 0.12 µg/mL (≈ 0.343 µM) in the series with Staphylococcus aureus; 0.25 µg/mL (≈ 0.714 µM) in the series with Escherichia coli; 0.06 µg/mL (≈ 0.171 µM) in the series with Bacillus cereus. Further, the “Log k'” value in [2] is 0.518.

In the case of `C[C@H]1[C@H](N)CN1c1c(F)cc2c(=O)c(C(=O)O)cn(C(C)(C)C)c2c1F`, the MIC in the series with Enterobacter cloacae came out at 0.25 µg/mL (≈ 0.684 µM); in the series with Pseudomonas aeruginosa it was 2 µg/mL (≈ 5.47 µM); in the series with Morganella morganii, 0.25 µg/mL (≈ 0.684 µM); in series [1], 0.25 µg/mL (≈ 0.684 µM); with Bacillus subtilis, 0.06 µg/mL (≈ 0.164 µM); with Proteus vulgaris, 0.25 µg/mL (≈ 0.684 µM). In addition, the MIC against Klebsiella pneumoniae turned out to be 0.06 µg/mL (≈ 0.164 µM); against Enterococcus faecalis, 0.5 µg/mL (≈ 1.37 µM); in the series with Staphylococcus aureus it was 0.25 µg/mL (≈ 0.684 µM); with Escherichia coli, 0.25 µg/mL (≈ 0.684 µM); in the series with Bacillus cereus, 0.25 µg/mL (≈ 0.684 µM). In addition, in [2], the “Log k'” value came to 0.262.

As to `C[C@@H]1[C@@H](O)CN1c1cc2c(cc1F)c(=O)c(C(=O)O)cn2C1CC1`, the MIC turned out to be 0.12 µg/mL (≈ 0.361 µM) with Enterobacter cloacae; 2 µg/mL (≈ 6.02 µM) with Pseudomonas aeruginosa; 0.25 µg/mL (≈ 0.752 µM) in the series with Morganella morganii; 0.06 µg/mL (≈ 0.181 µM) in series [1]; 0.015 µg/mL (≈ 0.0451 µM) against Bacillus subtilis; 0.06 µg/mL (≈ 0.181 µM) against Proteus vulgaris. Moreover, the MIC with Klebsiella pneumoniae turned out to be 0.015 µg/mL (≈ 0.0451 µM); against Enterococcus faecalis it was 2 µg/mL (≈ 6.02 µM); in the series on Staphylococcus aureus, 0.12 µg/mL (≈ 0.361 µM); with Escherichia coli, 0.25 µg/mL (≈ 0.752 µM); with Bacillus cereus it was 0.06 µg/mL (≈ 0.181 µM). Also, the “Log k'” value in series [2] amounted to 0.407.

As to `CC[N+](C)(C)C1CN(c2cc3c(cc2F)c(=O)c(C(=O)O)cn3C2CC2)C1`, the pKa in [3] was found to be 6.46.
